# According to ChEMBL document CHEMBL4513216, “Probing the Open Global Health Chemical Diversity Library for Multistage-Active Starting Points for Next-Generation Antimalarials” (ACS Infect Dis, 2020):
# Assay: Toxicity liver stage against HepG2, at 10uM
# Assay type: cell-based
# Design: test concentration 10 uM, cell line HepG2-A16-CD81EGFP
# Details: human, HepG2-A16-CD81EGFP cells; read-out: INHIBITION
# In short: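 Uninfected HepG2-A16-CD81EGFP cells, 3 × 10^3 per well, 1536-well, plated on prespotted compound at 10 μM final, parasite-free screening media added to match infected plates; puromycin 10 μM positive, DMSO 0.5% negative; run in parallel with 48 h PbLuc assay at 37 °C, 5% CO2; viability by CellTiter-Glo luminescence, normalized to controls.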
row,SMILES,cytotoxicity at 10 µM
1,CN(C)c1nc(N)nc(CN2CCC(c3nc4ccccc4o3)CC2)n1,-6.9%
2,COc1ccccc1CN1C[C@@H](F)[C@@H](OCc2nc3ccccc3[nH]2)C1,9.55%
3,CCNC(=O)N1CC[C@H]2CC(=O)N(CCN3CCNC3=O)CC[C@H]2C1,2.22%
4,COc1cccc(Oc2nc(C)c(C(=O)O)s2)c1OC,1.96%
5,N#Cc1nc(COc2ccc3c(c2)OCO3)oc1N1CCCC1,-42.7%
6,COc1ccc2cnn(CC(=O)NC3CCCCC3)c(=O)c2c1OC,-2.49%
7,Cc1ccc(S(=O)(=O)c2ncccc2CN2CCCCC2)cc1,-47.6%
8,CC(C)CCn1cc(C(=O)NC2CCS(=O)(=O)C2)c2ccccc2c1=O (stereo not given),-3.68%
9,CSCCC(C)(O)CNS(=O)(=O)Cc1ccc(F)cc1 (stereo not given),-5.95%
10,Cc1noc(C)c1S(=O)(=O)N1CCC(Oc2cnccn2)CC1,4.95%
11,O=S(=O)(NCCNc1ccc(-n2cccc2)nn1)c1ccccc1,-0.426%
12,O=S(=O)(Cc1ccccc1)NCCNc1ccc(-n2cccc2)nn1,10.8%
13,CSc1ccc(C(O)CNS(=O)(=O)C2CC2)cc1 (stereo not given),-0.608%
14,O=C(C1CCCO1)N1CCCn2c(nnc2Cn2cccn2)C1 (stereo not given),16.6%
15,CCC(=O)N1CCc2nc(N3CCOCC3)nc(N(C)C)c2CC1,28.9%
16,COCCCN1CC2(CCCCN2C(=O)COC)CC1=O (stereo not given),2.5%
17,CC(C)OC[C@H]1CCC[C@]12CN(S(=O)(=O)c1cccs1)CCO2,-1.52%
18,Cn1cc(CN2CCc3ncnc(C4CCOC4)c3CC2)cn1 (stereo not given),-7.46%
19,COCC(=O)N1CCN(C(=O)NC(C)C)CC2(CC(=O)N(C)C2)C1 (stereo not given),1.76%
20,CCC(CC)C(=O)N1CCc2nc(N3CCCC3)nc(C)c2CC1,1.79%
21,COc1ccc(CN2Cc3cnn(C)c3C(COCC3CC3)C2)cc1 (stereo not given),14.5%
22,CCOc1cccc2c1OCC(=O)N(c1ccc(N(C)C)cc1)C2,4.28%

row,SMILES,cytotoxicity at 10 µM
1,CC(=O)Nc1ncc(-c2ccc(C)cc2)[nH]1,-4.63%
2,Cc1ccc(-c2[nH][nH]c(=O)c2CCN)cc1,6.03%
3,COc1ccc(NC(=O)Cn2cc(-c3ccccc3)ncc2=O)cn1,-4.73%
4,Nc1nnc(C2CC(=O)N(c3ccccc3)C2)s1 (stereo not given),4.23%
5,NC(=O)c1c(-c2ccc(Cl)cc2Cl)csc1NC(=O)CCC(=O)O,8.32%
6,CNc1[nH]nc(N)c1C(=O)Nc1ccc(OC)cc1,14.8%
7,CN1CCC(Cc2cnc3ccccc3c2)C1 (stereo not given),1.42%
8,Cc1ccc(S(=O)(=O)N2C[C@@H]3C[C@@H](NC(=O)C(C)(C)C)[C@@H]3C2)cc1,-3.81%
9,CC(C)CSCCN1CCN(S(C)(=O)=O)CC1,-3.66%
10,CCCOc1ccc(CN)c(OC(F)F)c1,-41.7%
11,CC(C)(C)C(=O)NCC(=O)Nc1cccnc1,-4.96%
12,Cc1ccc(F)c(S(=O)(=O)NCCc2nnc[nH]2)c1,3.16%
13,N#Cc1cccnc1Nc1ccc(N2CCC(C(N)=O)CC2)cc1,-40.1%
14,CN1N=C(C(=O)NCCc2ccc(OC3CCCC3)cc2)CCC1=O,-1.52%
15,Cc1cc(CNC(=O)NCCCC(=O)N2CCc3ccccc32)no1,5.02%
16,OC1(CNCc2ccc(F)c(C(F)(F)F)c2)CCSCC1,5.1%
17,COCCOc1ncccc1C(=O)N(C)c1nccs1,-44.1%
18,COc1ncccc1NC(=O)N1CCOCC1C (stereo not given),-4.86%
19,CC(c1ncc(C(C)(C)C)o1)N1CCN(Cc2ccncc2)CC1 (stereo not given),-12.3%
20,CCOC(=O)CCCN1CCCC(C(=O)Nc2ccc(Cl)cn2)C1 (stereo not given),2.69%
21,Cc1nc(C(=O)N(CC2CCCO2)c2ccncc2)cs1 (stereo not given),-7.3%
22,CCOc1ncccc1CNC(=O)N1CCCC1c1cccs1 (stereo not given),4.93%

row,SMILES,cytotoxicity at 10 µM
1,CC(C)(C)c1noc(CCC(=O)N2CCN(Cc3ccc(Cl)s3)CC2)n1,3.36%
2,Cn1cnc2c1CCN(Cc1nc(-c3ccco3)no1)C2,0.887%
3,Cc1nc(C2CCCN2Cc2cc(Cl)c3c(c2)OCCO3)no1 (stereo not given),7.1%
4,Cc1noc(CCNS(=O)(=O)N2CCCC2c2ccco2)n1 (stereo not given),-6.43%
5,CCN(Cc1noc(C(C)C)n1)Cc1ccc(C#N)cc1F,-2.48%
6,CNS(=O)(=O)c1ccc(CNC(=O)N(C)C(C)COC)cc1 (stereo not given),-5.12%
7,Cc1cccc2c1NC1(CCCC1)NC2=O,-48.5%
8,Cc1ccccc1OCCC(=O)OC(C)C(=O)Nc1sccc1C(N)=O (stereo not given),19.4%
9,c1cc2c(cc1C1CCCN1Cc1nnnn1C1CC1)OCCO2 (stereo not given),-25.7%
10,CS(=O)(=O)NCc1nnc2n1CCN(Cc1cccnc1)C2,-70.9%
11,c1cnc(NCC2Cn3nnc(-c4ccsc4)c3CO2)nc1 (stereo not given),-73.3%
12,O=C(CC1CCCC1)N[C@H]1CN(Cc2c[nH]cn2)C[C@@H]1C1CC1,-54.7%
13,COCCc1noc(CN2CC(Cc3ccccc3)CC2=O)n1 (stereo not given),-7.11%
14,CCCN(Cc1ccccn1)Cc1ccccc1OC,-43.3%
15,O=C(NCCc1csc(-c2cccnc2)n1)c1cnn2c1CCCC2,3.41%
16,CNC(=O)[C@@H]1C[C@@H](N)CN1c1nc(N2CCCC2)nc(C)c1C,-7.82%
17,CCc1[nH]c2c(CNc3cncc(C(=O)OC)n3)cc(C)cc2c1C,1.85%
18,CCn1nc(C(C)C)cc1C(=O)NCC1CCCN(c2ccccn2)C1 (stereo not given),5.65%
19,CCN1CCC(CNS(=O)(=O)N2CCc3ccccc3C2)C1 (stereo not given),-15.4%
20,Cc1nc(C)c(C)c(NCc2cnn3cccnc23)n1,15.5%
21,CC(=O)N1CCc2c(nc(N(C)C)nc2NCCC2CCCCO2)C1 (stereo not given),5.22%
22,O=C(NCCn1cccn1)Nc1cc(C(=O)N2CCOCC2)ccc1Cl,-46.6%

row,SMILES,cytotoxicity at 10 µM
1,O=C(Cn1ccnc1)N1CCCC(OCc2cccnc2)C1 (stereo not given),2.03%
2,NC(=O)C1CCN(CC(=O)NCCn2cc(Cl)cn2)CC1,-50%
3,O=C(O)c1cc(-n2cc3c(n2)CCC3)cc(S(=O)(=O)N2CCOCC2)c1,-7.95%
4,Cc1nc(CN(C)Cc2cn[nH]c2-c2ccc(F)cc2)c[nH]1,-17.8%
5,O=C(NCc1nnnn1-c1ccccc1)c1ccc(C2CCCO2)s1 (stereo not given),0.363%
6,Cc1nonc1C1CCCN1C(=O)c1cc2n(n1)CCCNC2 (stereo not given),-7.73%
7,CSc1ccccc1C(=O)N1C[C@@H](N(C)C)[C@H](c2ccc(C)cc2)C1,-7.02%
8,O=C(c1ccc(Cl)s1)N1CCCn2nc(CN3CC[C@H](F)C3)cc2C1,-1.44%
9,CCOc1ccnc(N[C@@H](Cc2ccccc2)C(N)=O)n1,10.7%
10,CC(O)C(=O)N1CCN(c2ccccc2Cl)C(=O)C1 (stereo not given),-1.59%
11,Cc1cccc(C)c1-c1cc(NCCO)nc2[nH]ccc12,52.4%
12,Cc1nc2c(c(N(C)C)n1)CCN(C(=O)CN1CCC(O)CC1)C2,3.6%
13,Cc1ccc2cc(CN(C)Cc3ccccn3)c(=O)[nH]c2c1,3.08%
14,CCN(C)C(=O)c1cccc(S(=O)(=O)NCCc2nc(C)cc(=O)[nH]2)c1,-39.9%
15,O=C(Cn1c(=O)n(Cc2ccco2)c2ncccc21)Nc1ccccn1,0.822%
16,Nc1nc2nc(C3CCCN(C(=O)c4cscn4)C3)ccc2s1 (stereo not given),-1.44%
17,COc1ccc(-c2nnc(CN3CCCC3Cn3cncn3)o2)cc1 (stereo not given),3.02%
18,CC(C)COC(C)C(=O)NCc1ccc(-n2cncn2)nc1 (stereo not given),-5.65%
19,CSCC(=O)N1CCCC(n2ccnc2C(C)C)C1 (stereo not given),-18.2%
20,O=C(Cc1ccccc1Cl)N1CCCC(n2cncn2)C1 (stereo not given),-11.1%
21,CCn1cc(CN2CCCN(C(=O)Cc3cccs3)CC2)cn1,-2.76%
22,CS(=O)(=O)c1ccc(C(O)CN2CCC(c3ccn[nH]3)CC2)cc1 (stereo not given),-12.1%

row,SMILES,cytotoxicity at 10 µM
1,CNS(=O)(=O)c1cccc(CNc2cc(C(F)(F)F)ccn2)c1,-6.85%
2,CCN1CCC2(CC1)OCCN2C(=O)c1ccc(OC)c(Cl)c1,9.55%
3,CCn1ncc2c1CN(C(=O)c1cscn1)CC2COC (stereo not given),-79.1%
4,O=C(C1CCCC1)N1C[C@@H](c2ccsc2)[C@@H]2CN(C3CCCC3)CC[C@@H]21,4.79%
5,O=c1ccc2c([nH]1)CCC(NCc1ccc(F)cc1)C2 (stereo not given),-1.87%
6,COc1cccc(CC(=O)N2CC[C@@H]3[C@H](CC2)N(C)CCS3(=O)=O)c1,3.68%
7,Cc1cc(CN2C[C@@H]3COC[C@]3(CNC(=O)N(C)C)C2)no1,-71.4%
8,Cc1cccc(CN2C(=O)CO[C@@H]3CN(Cc4cnn(C)c4)C[C@H]32)c1,1.1%
9,Cc1ccc(CN2CCc3onc(C(=O)NC(C)C)c3C2)o1,11.5%
10,Cc1sc(Br)cc1S(=O)(=O)NCCN,-6.69%
11,Cc1oncc1C(=O)N1CCOCC2(CCN(c3ccccn3)C2)C1 (stereo not given),-68.3%
12,CCc1ccc(CN2CCC3(CC2)CC(N2CCN(C)CC2)CO3)cc1 (stereo not given),-2.88%
13,Cc1ccc(C(=O)N2CCn3cnc(COCC4CC4)c3C2)cn1,4.03%
14,Cc1cc(CN2C[C@@H]3COC[C@H](C(=O)N4CCCCO4)[C@@H]3C2)oc1C,-74.1%
15,CNC(=O)[C@@H](CC(C)C)N1CCC[C@H]1C(=O)N(C)Cc1cccnc1,3.95%
16,c1cncc(CN2CC[C@H]3O[C@@H](COCC4CC4)CC[C@H]32)c1,2.19%
17,Cc1cccc(S(=O)(=O)N2C[C@@H]3C[C@H](C(=O)NCC(C)C)[C@H](C2)O3)c1,6.53%
18,CC(C)NC(=O)NCC1(COc2cnccn2)C[C@@H](O)[C@@H](O)C1 (stereo not given in full),-9.85%
19,c1ccc(CN2C[C@@H]3CC[C@H]2CN(Cc2nnc(C4CC4)o2)C3)cc1,-22.4%
20,O=C(Nc1ccccc1)N1C2CCC(O)(CC2)C1CO (stereo not given),-5.2%
21,CCc1cc(N[C@@H]2C[C@@H]3CC[C@H]2C3)n2nccc2n1,-2.24%
22,Cc1noc(C)c1CN1C(=O)[C@@H]2CC[C@H]1CN(C(=O)c1cscn1)C2,-10.6%
